According to PubChem BioAssay:
Records with an inconclusive call do not appear. Activity calls are given as the source filed them.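 The calls were made as follows, unless noted: active = viability increase at or above a cutoff of the median across tested compounds plus 3 SD (cut at about 8.5% in these data, passing the limit was not always enough); inconclusive = some gains above the cutoff, reason not given; inactive = the rest.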

Assays:
[1] = S. cerevisiae growth inhibition in permissive medium (OD615), pilot counter-assay for S. cerevisiae lifespan shortening project, permissive growth control (AID 705;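 active = growth inhibition above 25% in both replicates, a cutoff set 3 SD above the mean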); conditions: OD615, 24 h, at 10 µM, stronger effect = higher value
Method in brief: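 assay system = Saccharomyces cerevisiae strain carrying genetically modified DeaD replicative-lifespan system | medium = SC raffinose/galactose permissive medium | dosing = 10 µM single dose, 0.25% DMSO | schedule = 24 h compound exposure at 30 °C after 4 h pre-growth | measured by = OD at 615 nm | read-out basis = growth inhibition from lowered OD615 after 24 h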

[2] = S. cerevisiae growth inhibition in restrictive medium, OD615, pilot screen, restrictive growth control, yeast lifespan reduction project (AID 706;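 active = growth inhibition above a set limit, 3 SD over mean compound inhibition, in both replicates, cut at about 43% in these data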;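 also: modified DeaD lifespan yeast strain shifted to restrictive glucose medium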); conditions: OD615, 48 h, at 10 µM, stronger effect = higher value
Method in brief: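 Buffer or medium: CSMM-D glucose medium. Material: genetically modified Saccharomyces cerevisiae, DeaD replicative lifespan assay strain. Times: 48 h compound exposure at 30 °C. Measured by: optical density at 615 nm.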

[3] = doxorubicin toxicity protection in MRP-1 cells – H69AR cells, CellTiter-Glo, duplicate, MRP-1 activator project, pilot screen (AID 807); conditions: H69AR viability with doxorubicin, CellTiter-Glo luminescence; at 10 µM; stronger effect = higher value;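 also: compound pretreatment 18-22 h then 72 h combined with doxorubicin; 0% = doxorubicin alone and 100% = vehicle without doxorubicin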
[4] = viability of HCT116 without oncogenic beta-catenin – human colon tumor cells, pilot screen (AID 823;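 active = cell viability at or below a set limit in both duplicate runs, the limit being the all-compound median minus 4 SD, cut at about 23% in these data, passing the limit was not always enough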;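 also: 0% = wells killed by 20 µM Hyamine and 100% = untreated DMSO cell wells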); conditions: HCT116 beta-catenin knockout viability, CellTiter-Glo, 60 h; at 10 µM; stronger effect = lower value
[5] = viability of PTEN-null HCT116 cells – cell-based, HCT116 clonal line, CellTiter-Glo, pilot screen (AID 824;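 active = viability at or below 27.92% in each of two runs, the all-compound median minus 4 SD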;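 also: 0% = 20 µM Hyamine control and 100% = vehicle cell control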); conditions: HCT116 PTEN-deleted viability, 60 h, at 10 µM, stronger effect = lower value
[6] = RAM pathway blockade in budding yeast – dse1pr::URA3 reporter, 5-FOA selection, pilot screen (AID 869;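 active = inhibition over a set limit, the all-compound mean plus 3 SD, in both replicate runs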;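 also: 0% = DMSO wells with no growth and 100% = 10 µM 1-NA-PP1 with full growth; RAM network block rescues cells from 5-FOA so hits raise OD615 growth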); conditions: S. cerevisiae dse1pr::URA3 5-FOA growth, OD615, 2 d; at 10 µM; stronger effect = higher value; strain carries analog-sensitive mutant Cbk1 kinase
[7] = RAM signaling pathway blockade in yeast – S. cerevisiae, Pdr1DBD-CYC8 efflux-inhibited sensitized strain, primary screen (AID 1298;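 active = RAM network inhibition above 8.4% in each of two replicates, 3 SD over the compound average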;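 also: 0% = DMSO untreated cells without growth and 100% = 10 µM 1-NA-PP1 full growth; higher means more yeast growth rescued from 5-FOA killing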); conditions: S. cerevisiae cbk1-as DSE1-URA3 strain, 5-FOA growth OD615, 2 d; at 50 µM; stronger effect = higher value

Cc1cc(C)c(C#N)c(Nc2ccc3c(c2)OCCO3)n1
inactive: growth inhibition [1] 0.055% | growth inhibition [2] -10.2% | viability increase [3] -1.17% | viability [4] 97.6% | viability [5] 93.9% | inhibition [6] 0.915% | RAM network inhibition [7] 0.66%

Cc1ccc(-n2nnc3c(=O)n(CC(=O)NCc4ccco4)cnc32)cc1
inactive: growth inhibition [1] -7.22% | growth inhibition [2] 2.02% | viability increase [3] -4.35% | viability [4] 67.6% | viability [5] 63.4% | inhibition [6] 3.36% | RAM network inhibition [7] 7.68%

CCCCCn1c(CNC(=O)c2cccs2)nc2ccccc21
inactive: growth inhibition [1] -5.02% | growth inhibition [2] 3.4% | viability increase [3] -2.58% | viability [4] 90.8% | viability [5] 94% | inhibition [6] 0.42% | RAM network inhibition [7] 3.16%

O=C(CNS(=O)(=O)c1cccc2nsnc12)NCc1ccc(Cl)cc1
inactive: growth inhibition [1] -2.9% | growth inhibition [2] -2.34% | viability increase [3] -4.44% | viability [4] 88% | viability [5] 91.5% | inhibition [6] 0.415% | RAM network inhibition [7] 4.28%

CCCNc1nc2c(c(=O)n(C)c(=O)n2C)n1Cc1ccc(F)cc1
inactive: growth inhibition [1] -3.24% | growth inhibition [2] -4.52% | viability increase [3] -1.45% | viability [4] 78.8% | viability [5] 79.1% | inhibition [6] 0.88% | RAM network inhibition [7] 3.07%

CCn1c(C2CC(=O)N(c3ccc(C)c(C)c3)C2)nc2ccccc21 (stereo not given)
inactive: growth inhibition [1] -6.54% | growth inhibition [2] 1.06% | viability increase [3] -3.09% | viability [4] 86.7% | viability [5] 89.9% | inhibition [6] -0.35% | RAM network inhibition [7] 0.57%

CCOC(=O)C1=C(C)Nc2nc(C)nn2C1c1ccc(OCC)c(OC)c1 (stereo not given)
inactive: growth inhibition [1] -8.05% | growth inhibition [2] -3.29% | viability increase [3] -4.07% | viability [4] 101% | viability [5] 99% | inhibition [6] 1.44% | RAM network inhibition [7] 0.63%

CCCCCn1c(CCNC(=O)c2cccs2)nc2ccccc21
inactive: growth inhibition [1] -9.44% | growth inhibition [2] -0.75% | viability increase [3] -2.25% | viability [4] 94.2% | viability [5] 86.4% | inhibition [6] 2.39% | RAM network inhibition [7] 0.13%

CCCN(CCC)S(=O)(=O)c1ccc(C(=O)NCc2ccc3c(c2)OCO3)cc1
inactive: growth inhibition [1] -12.9% | growth inhibition [2] -18.8% | viability increase [3] -3.62% | viability [4] 94.5% | viability [5] 80.3% | inhibition [6] 2.21% | RAM network inhibition [7] 4.05%

CC(=O)C(Sc1ccc2nnc(-c3ccc(F)cc3)n2n1)C(C)=O
inactive: growth inhibition [1] 2.49% | growth inhibition [2] 26.7% | viability increase [3] -3.38% | viability [4] 91% | viability [5] 86.3% | inhibition [6] -0.355% | RAM network inhibition [7] 7.13%

Cc1ccc(CC2C(=O)N(c3ncccn3)C(=O)C2C)cc1 (stereo not given)
inactive: growth inhibition [1] -5.95% | growth inhibition [2] -9.6% | viability increase [3] 0.74% | viability [4] 104% | viability [5] 93.1% | inhibition [6] 0.685% | RAM network inhibition [7] 1.72%

Cc1ccnc(SCCn2c(N3CCCCC3)nc3c2c(=O)[nH]c(=O)n3C)n1
inactive: growth inhibition [1] -8.7% | growth inhibition [2] -5.05% | viability increase [3] 0.17% | viability [4] 101% | viability [5] 107% | inhibition [6] 1.52% | RAM network inhibition [7] 2.14%

CC(C)C(=O)Nc1ccc2c(c1)C(=O)N(CCC(=O)O)C2=O
inactive: growth inhibition [1] -4.82% | growth inhibition [2] -16.1% | viability increase [3] 0.2% | viability [4] 106% | viability [5] 100% | inhibition [6] 2.14% | RAM network inhibition [7] -0.51%

COc1ccc(C2=NOC(C(=O)Nc3cc(C)nn3-c3ccccc3)C2)cc1OC (stereo not given)
inactive: growth inhibition [1] -14.9% | growth inhibition [2] -31.2% | viability increase [3] -0.06% | viability [4] 103% | viability [5] 97.1% | inhibition [6] 1.11% | RAM network inhibition [7] 1.36%

CCOC(=O)c1ccc(N=c2sc(C(=O)OC)cc(=O)n2CCCN2CCOCC2)cc1
inactive: growth inhibition [1] -4.99% | growth inhibition [2] -3.88% | viability increase [3] -8.16% | viability [4] 57.4% | viability [5] 52.6% | inhibition [6] 2.12% | RAM network inhibition [7] 2.6%
